RGS4 act: RGS4 potentiators or activators, primary screen, cell-based, HEK293 M3R inducible RGS4, calcium flux | carbachol calcium flux Fluo4; hits give low values | B-score at 10 µM | 0.92% of 310,000 active;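 active = B-score of the integrated calcium signal more than 4 SD below the library mean, with starting fluorescence not abnormally high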;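 note: negative B-score means reduced calcium response which marks RGS4 activation or potentiation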
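Assay system: HEK293 FlpIn-TREx cells, stable M3R, doxycycline-inducible RGS4 / Probe or stimulus: carbachol, ECmax concentration / Times: overnight RGS4 induction, 30 min dye load 37 °C, 20 min compound RT / Signal: kinetic calcium fluorescence imaging with Fluo4-AM dye, 2 µM / Measure: Agonist-evoked peak-minus-minimum fluorescence over baseline, integrated ratio, B score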
MrgX1 PAM: positive allosteric modulators of MrgX1, primary screen, HEK293 cells, Fluo-4 calcium flux | Mas-related G-protein coupled receptor member X1 (Homo sapiens), Q96LB2 | FDSS; hits give high values | B-score at 10 µM | 0.63% of 310,000 active | AID 588675, 2011;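 active = plate-corrected calcium response at least 3 library SD above typical, normal starting fluorescence, not activating the receptor alone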;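 note: compound read alongside a low EC10 to EC30 dose of BAM8-22 agonist; peak minus trough fluorescence over baseline measured at the second addition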
Target sequence (Q96LB2 whole entry, looked up): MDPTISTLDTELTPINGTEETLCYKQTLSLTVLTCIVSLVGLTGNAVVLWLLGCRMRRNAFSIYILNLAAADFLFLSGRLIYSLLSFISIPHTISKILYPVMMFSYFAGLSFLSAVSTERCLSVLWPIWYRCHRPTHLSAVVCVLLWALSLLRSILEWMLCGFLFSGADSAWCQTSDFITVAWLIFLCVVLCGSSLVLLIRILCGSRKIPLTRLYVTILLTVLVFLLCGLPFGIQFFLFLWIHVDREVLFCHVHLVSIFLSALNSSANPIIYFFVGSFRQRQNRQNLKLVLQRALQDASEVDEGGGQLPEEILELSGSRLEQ
MrgX1 antag: antagonists of human MrgX1 receptor, primary screen, HEK293 cells, Fluo-4 calcium flux; 1.3% of 310,000 active; AID 588676, 2011; BAM8-22 antagonism; hits give low values; Mas-related G-protein coupled receptor member X1 (Homo sapiens), Q96LB2; B-score at 10 µM;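 active = calcium-response B-score plate-corrected more than 3 library SD below zero, starting fluorescence within 5 deviations, no agonist response on first addition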;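 note: peak minus trough fluorescence over baseline after final BAM8-22 challenge near maximal dose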
MrgX1 agonist: agonists of human MrgX1 receptor, primary screen, HEK293 cells, Fluo-4 calcium flux. Mas-related G-protein coupled receptor member X1 (Homo sapiens), Q96LB2. Fluo-4 calcium fluorescence, agonist mode; hits give high values. B-score at 10 µM. 0.44% of 310,000 active;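 active = calcium response B-score plate-corrected fluorescence ratio at least 3 library SD, with starting fluorescence B-score inside 5 SD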
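Test system: HEK293 cells stably expressing human MrgX1 receptor; amount: 15,000 cells per well; doses: compound delivered in addition one of three; times: overnight plating before 1 h dye loading; detection: Fluo-4 NW calcium-flux fluorescence, kinetic read; read-out basis: B-scored fluorescence response ratio; controls: positive and negative controls per plate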
RGS4 inh: RGS4 inhibitors, primary screen, cell-based, HEK293 M3R inducible RGS4, calcium flux | Fluo-4 calcium flux; hits give high values; triggered by carbachol at its EC20 | AID 463165, 2010 | Regulator of G-protein signaling 4 (Homo sapiens), P49798 | 0.45% of 310,000 active | B-score at 10 µM;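 active = B-score, a plate-corrected calcium signal, over three deviations above library mean, with baseline fluorescence within five deviations of library mean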;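 note: RGS4 expression induced by doxycycline in cells with stable M3 receptor; B-score is computed from the integrated fluorescence ratio over baseline after carbachol; higher B-score means a larger calcium signal and so more RGS4 inhibition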
Target sequence (P49798 whole entry, looked up): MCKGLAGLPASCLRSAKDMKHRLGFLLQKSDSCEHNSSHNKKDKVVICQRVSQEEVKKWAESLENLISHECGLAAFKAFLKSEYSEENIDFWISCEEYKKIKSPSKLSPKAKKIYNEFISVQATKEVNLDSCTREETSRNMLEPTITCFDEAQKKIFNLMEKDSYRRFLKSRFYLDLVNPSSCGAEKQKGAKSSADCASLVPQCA
MrgX1 antag conf: MrgX1 receptor antagonists, duplicate retest, confirmation, HEK293 cells, Fluo-4 calcium flux. shares compounds with MrgX1 antag. BAM8-22 calcium flux; hits give low values. 19% of 2,300 active. remaining BAM8-22 calcium response % of control (hits give low values), % at 10 µM;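 active = remaining agonist calcium response no higher than 100% minus 3 SD of agonist-only control wells, with starting fluorescence near control levels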;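 note: agonist BAM8-22 given at a near maximal EC90 to ECmax level; peak minus minimum fluorescence divided by baseline after agonist addition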
HEK293 Ca flux: nonspecific calcium signal in parental HEK293, confirmation, counter-screen for MrgX1 antagonist project, parental HEK293 cells, Fluo-4 calcium flux; fluorescence ratio F(max-min)/F0 at 10 µM; shares compounds with MrgX1 antag; 2% of 4,000 active; Fluo-4 calcium fluorescence, FDSS;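 active = duplicate-averaged calcium fluorescence ratio at least three times the standard deviation of buffer wells, a nonspecific response in parental cells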
HEK293 Ca counter: calcium response in parental HEK293 cells, primary screen, counter-screen for MrgX1 allosteric activator project, cell-based, Fluo-4 calcium flux, duplicate; shares compounds with MrgX1 antag; Fluo-4 fluorescence ratio; hits give high values; fluorescence ratio F(max-min)/F0 at 10 µM; 0.4% of 4,000 active; AID 624114, 2012;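 active = calcium fluorescence ratio, averaged over duplicates, at least 3 SD of the buffer-well ratio, meaning a nonspecific response in receptor-free cells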;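 note: untransfected parental HEK293 lacking MrgX1 used as counterscreen for MrgX1 allosteric activators; fluorescence change taken during the second addition on a kinetic imager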
HEK293 Ca cntr2: calcium response in parental HEK293 cells, primary screen, counter-screen for MrgX1 agonist project, cell-based, Fluo-4 calcium flux, duplicate, agonist mode; AID 624115, 2012; Fluo-4 calcium fluorescence (FDSS); hits give high values; 8.7% of 4,000 active; shares compounds with MrgX1 antag; fluorescence ratio F(max-min)/F0 at 10 µM;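 active = calcium fluorescence ratio at least three times the spread of buffer wells, meaning a non-specific response in parental cells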
* hit, by the source's call; i = inactive; · = no result given. In the library only some 3.5% were active in any assay of this set; here they are far more common.

SMILES	RGS4 act	MrgX1 PAM	MrgX1 antag	MrgX1 agonist	RGS4 inh	MrgX1 antag conf	HEK293 Ca flux	HEK293 Ca counter	HEK293 Ca cntr2
N/C(=N\OC(=O)/C=C/c1ccccc1Cl)c1ccncc1	i	i	i	i	i	·	·	·	·
CCCn1c(=O)n(C)c(=O)c2c(SCC(=O)NCC(c3ccccc3)N(C)C)nc(CC(C)C)nc21 (stereo not drawn)	i	i	i	i	i	·	·	·	·
O=C(NC1CCS(=O)(=O)C1)C12CC3CC(CC(C3)C1)C2 (stereo not drawn)	i	i	-9.4*	i	i	i	i	i	i
COc1ccc(-n2c(-c3ccco3)nc3c(cnn3-c3ccccc3C)c2=O)cc1	i	i	i	i	i	·	·	·	·
CCN(CC)S(=O)(=O)c1cccc(NC(=O)COC(=O)CCC(=O)c2ccc(F)cc2)c1	i	i	i	i	i	·	·	·	·
O=C1/C(=C/c2ccc(O)c(O)c2)SC(=S)N1Nc1ccccc1	i	·	·	·	i	·	·	·	·
Cc1ccc(C(=O)NC(N(C)C)C(Cl)(Cl)Cl)cc1 (stereo not drawn)	i	i	-4.5*	i	i	i	i	i	i
COc1cc(NC(=O)CC(C)C)ccc1NC(=O)c1ccco1	i	i	-5.2*	i	i	i	i	i	i
COc1ccc(N2CCOCC2)c(NC(=O)COc2cccc(C)c2)c1	i	i	i	i	i	·	·	·	·
CCOc1ccc(N2CC(C(=O)Nc3ccc(S(=O)(=O)Nc4nccs4)cc3)CC2=O)cc1 (stereo not drawn)	i	i	i	i	i	·	·	·	·
Cc1ccc2c(c1C)OC(=O)CC2c1ccccc1 (stereo not drawn)	i	i	i	i	i	·	·	·	·
CC1(C)Cc2c(C#N)c(N)n(-c3ccccc3)c(=O)c2CO1	i	i	-13*	i	i	i	i	i	i
CC1CCCN(C(=O)C2c3ccccc3C(=O)N3CCc4ccccc4C23)C1 (stereo not drawn)	i	i	-5.5*	i	i	i	i	i	i
Cn1nc(C(=O)Nc2cccc(Cl)c2)cc1C(=O)Nc1cccc(Cl)c1	i	i	-4.8*	i	i	i	i	i	i
Cc1ccc(N(CC(=O)N2CCN(C3CCCCC3)CC2)S(=O)(=O)c2cccnc2)cc1	·	i	-8.8*	i	·	i	i	i	i
COc1cccc(COc2ccc3c(C)c(Cc4ccccc4)c(=O)oc3c2)c1	i	i	-6.3*	i	i	i	i	i	i
Oc1ccc(/C=C/c2cnccn2)cc1	i	i	i	i	i	·	·	·	·
CCc1ccc(OC(C)C(=O)Nc2ccc(S(=O)(=O)Nc3nccs3)cc2)cc1 (stereo not drawn)	i	i	-6.5*	i	i	74%*	i	i	46*
CC(C)COC(=O)/C(C#N)=C/c1c[nH]c2ccccc12	i	i	i	i	i	·	·	·	·
NC(CC(=O)O)c1cccc(OCc2ccccc2)c1 (stereo not drawn)	·	i	-5.4*	i	·	75%*	i	i	i
COc1ccc2oc(C(=O)OCC(=O)NCc3ccco3)c(C)c2c1	i	i	-6.4*	i	i	i	i	i	i
CC(C)Cc1nnc(NC(=O)CCC(=O)NC2CCCc3ccccc32)s1 (stereo not drawn)	i	i	-5.2*	i	i	i	i	i	i
Cc1ccc(-c2nnc(SCC(=O)NC(=O)Nc3ccc(C)cc3C)n2N)cc1	i	i	i	i	i	·	·	·	·
N#CC1=C(SCC(=O)NCc2ccccc2)NC(=O)CC1c1ccco1 (stereo not drawn)	i	i	i	i	i	·	·	·	·
COc1ccc(CNCCCSc2ncccn2)c(OC)c1	i	i	i	i	i	·	·	·	·
SMILES	RGS4 act	MrgX1 PAM	MrgX1 antag	MrgX1 agonist	RGS4 inh	MrgX1 antag conf	HEK293 Ca flux	HEK293 Ca counter	HEK293 Ca cntr2
CC(=O)c1cccc(NC(=S)N2CCN(c3ccccn3)CC2)c1	i	i	i	i	i	·	·	·	·
CCn1c(CCC(=O)Nc2nc3c(s2)CCCC3)nc2cc(S(=O)(=O)N(C)C)ccc21	i	i	i	i	i	·	·	·	·
CCSc1nc2ccc(N3C(=O)C4C5C=CC(C5)C4C3=O)cc2s1 (stereo not drawn)	i	i	i	i	i	·	·	·	·
CSc1n[nH]c2nc3c(c(=O)n12)C1(CCCC1)Cc1ccccc1-3	i	i	-5.4*	i	i	i	i	i	i
CC(=O)c1cccc(S(=O)(=O)NC2CC2)c1	i	i	-6.8*	i	i	i	i	i	i
COC(=O)CCCC(=O)N1CCCC(CCC(=O)NCc2ccc(F)c(F)c2)C1 (stereo not drawn)	i	i	i	i	i	·	·	·	·
Cc1nc(=O)c(-c2ccccc2)c(C)n1-c1ccc(C(=O)O)cc1	i	i	-4.9*	i	i	i	i	i	i
O=C(NCC1CCCC(CNC(=O)Nc2ccc(Cl)cn2)C1)Nc1ccc(Cl)cn1 (stereo not drawn)	i	i	i	i	i	·	·	·	·
COc1ccccc1N1CCN(CC(O)c2ccc3cc[nH]c3c2)CC1 (stereo not drawn)	i	i	-9.8*	i	i	i	i	i	i
C/C(=N/O)c1ccc2c(c1)OCCOCCOc1cc(/C(C)=N/O)ccc1OCCOCCO2	i	i	i	i	i	·	·	·	·
Cc1ccc(S(=O)(=O)N2CCCC2C(=O)NC2CCCCC2)cc1 (stereo not drawn)	i	i	-14*	i	i	i	i	i	i

High-throughput results from PubChem BioAssay.
